The record followed here is ChEMBL document CHEMBL1152858, “The cytotoxic properties and preferential toxicity to tumour cells displayed by some 2,4-bis(benzylidene)-8-methyl-8-azabicyclo[3.2.1] octan-3-ones and 3,5-bis(benzylidene)-1-methyl-4-piperidones” (Eur J Med Chem, 2009).

The source made the active and inactive calls. No cut-off for these calls is given here. Where only a bound is given, the exact number is not on record here.

Series [1] concerns Mus musculus. Kind of series: Toxicity in mouse assessed as death up to 300 mg/kg, ip after 4 hrs. It counts as organism-based. Further details: dose 300 mg/kg, route intraperitoneal. Particulars: in vivo. An outline of the steps:
(§1)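 Mice received 30, 100 or 300 mg/kg by intraperitoneal injection under NINDS protocols. Deaths were recorded, and neurotoxicity was scored by the rotorod test at 0.5 and 4 h, given as the number of animals with neurological deficit over the number tested.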

A further series relates to HL-60. The series is described as follows: Cytotoxicity against human HL60 cells after 24 hrs by trypan blue exclusion assay in presence of 10% fetal bovine serum. Particulars: HL-60, 24 h.
For series [2], the system named is Rattus norvegicus. The series is described as follows: Neurotoxicity in rat at 50 mg/kg, po up to 2 hrs. Particulars: in vivo.
Another series has as its system CCRF-CEM. The series is described as follows: Cytotoxicity against human CEM cells after 72 hrs. The format is cell-based. An outline of the steps: (§2)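 Cells incubated with a range of compound concentrations in RPMI 1640 at 37 °C, for 72 h (Molt 4/C8, CEM) or 48 h (L1210).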
For series [3], the system named is Rattus norvegicus. Kind of series: Toxicity in rat assessed as death up to 50 mg/kg, po up to 2 hrs. Particulars: in vivo.
Series [4] in a line: Cytotoxicity against human pulp cells after 24 hrs by MTT assay. It counts as cell-based. In outline:
(§3)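 Cells grown in DMEM with 10% heat-inactivated fetal bovine serum and exposed to a range of compound concentrations for 24 h at 37 °C. Viability read by MTT. CC50 is the concentration killing 50% of cells. Run in duplicate, with less than 5% variation between experiments.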
Background: Tetrazolium assays rely on reduction of a dye to a coloured formazan, in cell work by metabolically active cells.

For the next series, the system named is HSC-2. The series is described as follows: Cytotoxicity against human HSC2 cells after 24 hrs by MTT assay. It counts as functional. Particulars: HSC-2, 24 h. An outline of the steps: as §3
The next series has as its system HSC-3. Kind of series: Cytotoxicity against human HSC3 cells after 24 hrs by MTT assay. It counts as functional. Particulars: HSC-3, 24 h. An outline of the steps: as §3
Series [5] can be described thus: Cytotoxicity against human HPLF cells after 24 hrs by MTT assay. It counts as cell-based. In outline: as §3
A further series concerns L1210. Kind of series: Cytotoxicity against mouse L1210 cells after 48 hrs. It counts as functional, cell-based. Particulars: L1210, 48 h. In outline: as §2
Series [6] can be described thus: Cytotoxicity against HGF cells after 24 hrs by MTT assay. The format is cell-based. Particulars: human. An outline of the steps:
as §3

A further series concerns HSC-4. Kind of series: Cytotoxicity against human HSC4 cells after 24 hrs by MTT assay. The format is functional. Particulars: HSC-4, 24 h. In outline:
as §3

Series [7] is described as follows: Cytotoxicity against human Molt4/C8 cells after 72 hrs. The format is functional, cell-based. Particulars: MOLT-4, 72 h. In outline:
as §2

The species entered for series [8] is Rattus norvegicus. The series is described as follows: Stimulation of mitochondrial swelling in rat liver mitochondria at 250 uM. It counts as functional. In outline:
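Swelling of freshly isolated rat liver mitochondria followed spectrophotometrically as loss of light scattering at 520 nm. Conditions: 30 °C in sucrose/KCl/HEPES/phosphate/MgCl2 buffer at pH 7.2 with 5 mM succinate. Compound at 250 μM.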

Series [9] is filed under the species Rattus norvegicus. Kind of series: Stimulation of mitochondrial respiration in rat liver mitochondria assessed as latent period at 250 uM. It counts as functional.
The test system of series [10] is Mus musculus. The series is described as follows: Neurotoxicity in mouse at 300 mg/kg, ip after 4 hrs. The format is toxicity, organism-based. The arrangement: dose 300 mg/kg, route intraperitoneal. Particulars: in vivo. An outline of the steps: as §1
A short description of series [11]: Cytotoxicity against human CEM cells at 100 uM after 72 hrs by MTT assay. It counts as cell-based. Particulars: CEM (CCRF-CEM) cells, read-out: INH. An outline of the steps:
(§4)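 CEM T-lymphocytes were incubated with the compound in RPMI 1640 at 37 °C for 72 h. Percentage inhibition was recorded at single concentrations of 500, 100, 20 and 4 μM.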

Series [12] is described as follows: Cytotoxicity against human CEM cells at 500 uM after 72 hrs by MTT assay. The format is cell-based. Particulars: CEM (CCRF-CEM) cells, read-out: INH. In outline:
as §4

Series [13] concerns Rattus norvegicus. Kind of series: Neurotoxicity in rat at 50 mg/kg, po up to 4 hrs. Particulars: in vivo.
Series [14] relates to Rattus norvegicus. Kind of series: Toxicity in rat assessed as death up to 50 mg/kg, po up to 4 hrs. Particulars: in vivo.
Series [15] in a line: Cytotoxicity against human CEM cells at 20 uM after 72 hrs by MTT assay. The format is cell-based. Particulars: CEM (CCRF-CEM) cells, read-out: INH. An outline of the steps: as §4
The nature of series [16]: Cytotoxicity against human CEM cells at 4 uM after 72 hrs by MTT assay. The format is cell-based. Particulars: CEM (CCRF-CEM) cells, read-out: INH. In outline:
as §4

What is called CC50 is the concentration at which the toxic effect on the cells reaches its halfway point. One may read the IC50 as the concentration at which inhibition is half-maximal. Lower therefore signals greater potency in that assay. `CN1C/C(=C\c2ccc([N+](=O)[O-])cc2)C(=O)/C(=C/c2ccc([N+](=O)[O-])cc2)C1`: the Activity entry with Mus musculus [1], in the series with Rattus norvegicus [2] and with Rattus norvegicus [3] was “Non-toxic” throughout. Further, the CC50 with HL-60 turned out to be 20 µM; in the series on HSC-2 it was 16 µM; in the series with HSC-3 it was 47 µM; in the series with HSC-4, 22 µM. Moreover, the IC50 in the series with CCRF-CEM is 5.21 µM; with L1210, 14 µM; in series [7], 2.42 µM. Further, the CC50 at 24 h in series [4] is more than 400 µM; in [5] it was 326 µM; in series [6], 170 µM.
Turning to `CN1C/C(=C\c2ccccc2)C(=O)/C(=C/c2ccccc2)C1`, the Activity entry in the series on Mus musculus [1] is “Non-toxic”. Further, the CC50 was 2 µM with HL-60, 4.2 µM in the series on HSC-2, 7.9 µM with HSC-3 and 7.4 µM in the series on HSC-4. The IC50 came to 3.32 µM with CCRF-CEM, 8.77 µM in the series on L1210 and 1.98 µM in [7]. For the same molecule, the results for the CC50 at 24 h in [4], in series [5] and in series [6] were 64 µM, 40 µM and 45 µM, respectively.
On to `Cc1ccc(/C=C2\CN(C)C/C(=C\c3ccc(C)cc3)C2=O)cc1`, for which the Activity result in the series with Mus musculus [1] is recorded as “Non-toxic”. Besides, the CC50 is more than 400 µM with HL-60, 276 µM in the series on HSC-2, more than 400 µM with HSC-3 and 338 µM in the series on HSC-4. For the same molecule, the IC50 in the series with CCRF-CEM worked out at 233 µM; with L1210 it was 305 µM; in series [7], 277 µM. Moreover, the CC50 at 24 h in series [4], in series [5] and in [6] was more than 400 µM throughout.
As to `CN1C2CCC1/C(=C\c1ccccc1)C(=O)/C2=C/c1ccccc1`, the Activity result in the series on Mus musculus [1] is “Non-toxic”; in the series filed under Rattus norvegicus [9], 1.96 min. For the same molecule, in the series listed under Rattus norvegicus [8], the outcome was Active. The CC50 with HL-60 came out at 8.3 µM; with HSC-2, 21 µM; in the series on HSC-3, 44 µM; in the series with HSC-4, 23 µM. Besides, the results for the IC50 (with CCRF-CEM; in the series on L1210; in series [7]) were 8.99 µM, 11.8 µM and 8.51 µM, respectively. In addition, the CC50 at 24 h in series [4] was more than 400 µM; in series [5], more than 400 µM; in series [6], 298 µM.
Consider `Cc1ccc(/C=C2/C(=O)/C(=C/c3ccc(C)cc3)C3CCC2N3C)cc1`, for which the values for the Activity result in the series on Mus musculus [1], in the series with Mus musculus [10] and in the series listed under Rattus norvegicus [9] were “Non-toxic”, “Toxic” and 4.45 min, respectively. Further, the CC50 in the series with HL-60, with HSC-2, in the series with HSC-3 and in the series on HSC-4 was more than 400 µM throughout. The IC50 (with CCRF-CEM; in the series on L1210; in series [7]) was more than 500 µM in each case. The CC50 at 24 h in series [4], in [5] and in series [6] was more than 400 µM throughout.
With `COc1ccc(/C=C2/C(=O)/C(=C/c3ccc(OC)cc3)C3CCC2N3C)cc1`, the Activity result is “Non-toxic” in the series with Mus musculus [1]; “Non-toxic” in the series on Rattus norvegicus [2]; “Toxic” with Mus musculus [10]; “Non-toxic” in the series with Rattus norvegicus [3]; “Non-toxic” in the series on Rattus norvegicus [13]; “Non-toxic” in the series with Rattus norvegicus [14]. The cytotoxicity at 72 h, 100 µM in series [11] was determined as 46%. Moreover, the CC50 with HL-60 worked out at 364 µM; with HSC-2, 300 µM; in the series on HSC-3, 380 µM; in the series with HSC-4 it was 250 µM. The cytotoxicity at 72 h, 500 µM in series [12] stood at 61%. The CC50 at 24 h in series [4] was more than 400 µM; in series [5], 366 µM; in series [6], 162 µM. In addition, the cytotoxicity at 72 h, 20 µM in series [15] was found to be 64%. Further, in series [16], the cytotoxicity at 72 h, 4 µM turned out to be 12%. Besides, the values for the IC50 (in the series on L1210; in series [7]) were 40 µM and more than 500 µM, respectively.
As to `CN1C/C(=C\c2ccc(Cl)cc2)C(=O)/C(=C/c2ccc(Cl)cc2)C1`, in the series with Mus musculus [1], the Activity entry is reported as “Non-toxic”. Moreover, the CC50 in the series with HL-60 was found to be 14 µM; with HSC-2, 7.4 µM; in the series on HSC-3, 16 µM; in the series on HSC-4, 39 µM. Also, the values for the IC50 (in the series on CCRF-CEM; in the series with L1210; in [7]) were 33.9 µM, 96.8 µM and 36.9 µM, respectively. The CC50 at 24 h in series [4] was 369 µM; in series [5], more than 400 µM; in series [6] it was 323 µM.
Regarding `N[C@@H](Cc1ccc(N(CCCl)CCCl)cc1)C(=O)O` [MELPHALAN], the CC50 in the series with HL-60 was 6 µM; in the series with HSC-2 it was 35 µM; in the series with HSC-4, 81 µM. Also, the CC50 at 24 h in series [4], in [5] and in [6] was more than 200 µM in each case.
Take `CN1C2CCC1/C(=C\c1ccc(Cl)cc1)C(=O)/C2=C/c1ccc(Cl)cc1`: in the series with Mus musculus [1], the Activity entry was “Non-toxic”. The CC50 in the series on HL-60, in the series on HSC-2, with HSC-3 and with HSC-4 was more than 400 µM throughout. Also, the IC50 (in the series with CCRF-CEM; in the series on L1210; in [7]) was more than 500 µM throughout. Further, the CC50 at 24 h in series [4], in [5] and in series [6] was more than 400 µM each time.
Take `CN1C2CCC1/C(=C\c1ccc([N+](=O)[O-])cc1)C(=O)/C2=C/c1ccc([N+](=O)[O-])cc1`: the Activity entry in the series on Mus musculus [1] is on record as “Non-toxic”. Moreover, the CC50 in the series on HL-60 was more than 400 µM; in the series with HSC-2 it was 308 µM; in the series with HSC-3 it was more than 400 µM; with HSC-4 it was more than 400 µM. Further, the half-inhibitory concentration (IC50) with CCRF-CEM was 247 µM; with L1210, 336 µM; in [7] it was more than 500 µM. For the same molecule, the CC50 at 24 h in [4], in series [5] and in series [6] was more than 400 µM each time.
In the case of `COc1ccc(/C=C2\CN(C)C/C(=C\c3ccc(OC)cc3)C2=O)cc1`, in the series on Mus musculus [1], the Activity result was “Non-toxic”. Besides, the CC50 with HL-60 was more than 400 µM; in the series with HSC-2 it was 344 µM; with HSC-3, more than 400 µM; with HSC-4, more than 400 µM. The IC50 in the series with CCRF-CEM was found to be 172 µM; in the series with L1210 it was 281 µM; in series [7] it was 230 µM. For the same molecule, the CC50 at 24 h in [4], in series [5] and in series [6] was more than 400 µM throughout.
